ChEMBL document CHEMBL4325914, “Design and Evaluation of Potent EGFR Inhibitors through the Incorporation of Macrocyclic Polyamine Moieties into the 4-Anilinoquinazoline Scaffold” (J Med Chem, 2018)
Activity calls are given as the source filed them. The calls are words filed in the database; no cut-off is given here.

Key:
[1] = tested on: A549; experiment: cells; format: functional, cell-based; details: Homo sapiens, A549, 72 h
[2] = tested on: A-431; experiment: cells; format: functional, cell-based; details: Homo sapiens, A-431, 72 h;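 further: antiproliferative activity measured with an MTT assay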
[3] = biological target: Epidermal growth factor receptor (Homo sapiens, UniProt P00533)
[4] = biological target: Epidermal growth factor receptor (Homo sapiens, UniProt P00533, T790M)
[5] = tested on: A549; experiment: Cytotoxicity against human A549 cells assessed as effect on intracellular ATP levels at 0 to 2 uM after 24 hrs by luciferase-luciferin based assay; format: functional, cell-based
Procedure, shortened: (§1)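 A549 cells were plated at 4000 per well and allowed to settle 12 h. They were then exposed to compound or DMSO for 24 h or 72 h. Medium was removed and reconstituted luciferase-luciferin reagent added. Luminescence was read within 1 min and converted to ATP concentration from a reference plot. Each concentration was run in quadruplicate.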

[6] = biological target: Receptor tyrosine-protein kinase erbB-2 (Homo sapiens, UniProt P04626); experiment: Inhibition of wild type human N-terminal His-tagged HER2 cytoplasmic domain (676 to 1255 residues) expressed in baculovirus expression system after 1 hr in presence of ULight-labeled peptide substrate and ATP by LANCE ultra kinase assay
[7] = tested on: A549; experiment: Cytotoxicity against human A549 cells assessed as depletion of intracellular ATP levels at 8 uM after 72 hrs by luciferase-luciferin based assay; format: functional, cell-based
Procedure, shortened: as §1

[8] = tested on: A549; experiment: Cytotoxicity against human A549 cells assessed as reduction in intracellular ATP levels at 8 uM after 24 hrs by luciferase-luciferin based assay; format: functional, cell-based
Procedure, shortened: as §1

[9] = tested on: L929; experiment: Cytotoxicity against mouse L929 cells assessed as cell growth inhibition after 72 hrs by MTT assay; format: cell-based; details: L929, 72 h
[10] = tested on: A549; experiment: Induction of apoptosis in human A549 cells assessed as late apoptotic cells at 8 uM after 72 hrs by FITC-annexin V/propidium iodide-double staining based flow cytometry (reference value: 6.59%); format: functional
[11] = tested on: A549; experiment: Induction of apoptosis in human A549 cells assessed as early apoptotic cells at 8 uM after 72 hrs by FITC-annexin V/propidium iodide-double staining based flow cytometry (reference value: 9.38%); format: functional
[12] = tested on: A549; experiment: Cytotoxicity against human A549 cells assessed as effect on intracellular ATP levels at 6 uM after 24 hrs by luciferase-luciferin based assay; format: functional, cell-based
Procedure, shortened: as §1

[13] = in vitro; details: mouse, L929 cells
[14] = tested on: A549; experiment: Induction of apoptosis in human A549 cells assessed as late apoptotic cells at 4 uM after 72 hrs by FITC-annexin V/propidium iodide-double staining based flow cytometry (reference value: 6.59%); format: functional
[15] = tested on: A549; experiment: Induction of apoptosis in human A549 cells after 72 hrs by FITC-annexin V/propidium iodide-double staining based flow cytometry; format: functional, cell-based
[16] = tested on: A549; experiment: Cytotoxicity against human A549 cells assessed as depletion of intracellular ATP levels at 2 uM after 72 hrs by luciferase-luciferin based assay; format: functional, cell-based
Procedure, shortened: as §1

[17] = tested on: A549; experiment: Induction of apoptosis in human A549 cells assessed as early apoptotic cells at 4 uM after 72 hrs by FITC-annexin V/propidium iodide-double staining based flow cytometry (reference value: 9.38%); format: functional
[18] = tested on: A549; experiment: Antitumor activity against human A549 cells xenografted in BALB/c nude mouse assessed as tumor necrosis at 30 mg/kg, ig administered every 2 days for 19 days by hematoxylin/eosin-staining based histological analysis; format: functional, organism-based
[19] = tested on: A549; experiment: Induction of apoptosis in human A549 cells assessed as late apoptotic cells at 1 uM after 72 hrs by FITC-annexin V/propidium iodide-double staining based flow cytometry (reference value: 6.59%); format: functional
[20] = tested on: A549; experiment: animal or person; format: functional, Homo sapiens; details: Mus musculus, A549, po, read-out: TGI
[21] = Toxicity in human A549 cells xenografted BALB/c nude mouse assessed as effect on body weight at 30 mg/kg, ig administered every 2 days for 19 days; format: organism-based; details: in vivo, po
Procedure, shortened: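 Female six-week-old BALB/c nude mice received 2.0 × 10^6 A549 cells subcutaneously. Dosing began at mean tumor size 200-400 mm3. 21 mice were randomized to vehicle (water, 30 mL/kg) or drug (30 mg/kg), both intragastric, every 2 days for 19 days. Body weight was recorded. Tumors were caliper-measured twice weekly (V = length × width²/2) and weighed at the end.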

[22] = tested on: A549; experiment: Induction of apoptosis in human A549 cells assessed as early apoptotic cells at 1 uM after 72 hrs by FITC-annexin V/propidium iodide-double staining based flow cytometry (reference value: 9.38%); format: functional

Chain of Epidermal growth factor receptor (Homo sapiens, UniProt P00533) (P00533 whole entry): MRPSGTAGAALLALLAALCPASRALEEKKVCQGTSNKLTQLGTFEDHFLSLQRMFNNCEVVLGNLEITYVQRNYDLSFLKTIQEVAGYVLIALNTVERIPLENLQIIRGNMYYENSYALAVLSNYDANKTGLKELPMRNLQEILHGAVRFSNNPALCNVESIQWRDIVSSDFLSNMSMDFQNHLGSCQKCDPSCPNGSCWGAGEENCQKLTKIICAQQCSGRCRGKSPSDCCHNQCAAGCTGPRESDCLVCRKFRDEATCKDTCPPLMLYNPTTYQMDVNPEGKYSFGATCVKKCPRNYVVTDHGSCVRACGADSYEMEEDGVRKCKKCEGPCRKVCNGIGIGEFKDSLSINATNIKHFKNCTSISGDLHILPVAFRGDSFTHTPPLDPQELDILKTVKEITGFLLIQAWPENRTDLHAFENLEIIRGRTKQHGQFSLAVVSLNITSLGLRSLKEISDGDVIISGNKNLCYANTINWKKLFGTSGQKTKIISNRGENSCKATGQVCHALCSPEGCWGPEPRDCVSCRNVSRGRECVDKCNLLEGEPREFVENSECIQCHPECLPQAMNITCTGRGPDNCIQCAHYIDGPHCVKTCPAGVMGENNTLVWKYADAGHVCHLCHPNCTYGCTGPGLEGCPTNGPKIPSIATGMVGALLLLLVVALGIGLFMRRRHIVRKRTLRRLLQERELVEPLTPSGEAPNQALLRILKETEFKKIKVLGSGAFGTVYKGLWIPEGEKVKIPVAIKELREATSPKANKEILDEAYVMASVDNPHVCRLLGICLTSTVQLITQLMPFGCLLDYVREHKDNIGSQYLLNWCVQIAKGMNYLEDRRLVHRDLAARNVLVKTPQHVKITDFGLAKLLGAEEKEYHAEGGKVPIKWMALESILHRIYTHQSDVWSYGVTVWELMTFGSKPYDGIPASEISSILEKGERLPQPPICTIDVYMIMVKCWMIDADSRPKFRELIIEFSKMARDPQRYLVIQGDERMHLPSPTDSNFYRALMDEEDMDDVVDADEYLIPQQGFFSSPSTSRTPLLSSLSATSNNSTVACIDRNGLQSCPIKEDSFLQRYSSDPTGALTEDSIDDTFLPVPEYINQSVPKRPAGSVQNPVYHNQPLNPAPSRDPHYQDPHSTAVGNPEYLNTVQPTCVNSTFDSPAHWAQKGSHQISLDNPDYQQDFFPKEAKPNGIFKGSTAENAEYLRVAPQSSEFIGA
Chain of Receptor tyrosine-protein kinase erbB-2 (P04626 whole entry, the tested form may be a part): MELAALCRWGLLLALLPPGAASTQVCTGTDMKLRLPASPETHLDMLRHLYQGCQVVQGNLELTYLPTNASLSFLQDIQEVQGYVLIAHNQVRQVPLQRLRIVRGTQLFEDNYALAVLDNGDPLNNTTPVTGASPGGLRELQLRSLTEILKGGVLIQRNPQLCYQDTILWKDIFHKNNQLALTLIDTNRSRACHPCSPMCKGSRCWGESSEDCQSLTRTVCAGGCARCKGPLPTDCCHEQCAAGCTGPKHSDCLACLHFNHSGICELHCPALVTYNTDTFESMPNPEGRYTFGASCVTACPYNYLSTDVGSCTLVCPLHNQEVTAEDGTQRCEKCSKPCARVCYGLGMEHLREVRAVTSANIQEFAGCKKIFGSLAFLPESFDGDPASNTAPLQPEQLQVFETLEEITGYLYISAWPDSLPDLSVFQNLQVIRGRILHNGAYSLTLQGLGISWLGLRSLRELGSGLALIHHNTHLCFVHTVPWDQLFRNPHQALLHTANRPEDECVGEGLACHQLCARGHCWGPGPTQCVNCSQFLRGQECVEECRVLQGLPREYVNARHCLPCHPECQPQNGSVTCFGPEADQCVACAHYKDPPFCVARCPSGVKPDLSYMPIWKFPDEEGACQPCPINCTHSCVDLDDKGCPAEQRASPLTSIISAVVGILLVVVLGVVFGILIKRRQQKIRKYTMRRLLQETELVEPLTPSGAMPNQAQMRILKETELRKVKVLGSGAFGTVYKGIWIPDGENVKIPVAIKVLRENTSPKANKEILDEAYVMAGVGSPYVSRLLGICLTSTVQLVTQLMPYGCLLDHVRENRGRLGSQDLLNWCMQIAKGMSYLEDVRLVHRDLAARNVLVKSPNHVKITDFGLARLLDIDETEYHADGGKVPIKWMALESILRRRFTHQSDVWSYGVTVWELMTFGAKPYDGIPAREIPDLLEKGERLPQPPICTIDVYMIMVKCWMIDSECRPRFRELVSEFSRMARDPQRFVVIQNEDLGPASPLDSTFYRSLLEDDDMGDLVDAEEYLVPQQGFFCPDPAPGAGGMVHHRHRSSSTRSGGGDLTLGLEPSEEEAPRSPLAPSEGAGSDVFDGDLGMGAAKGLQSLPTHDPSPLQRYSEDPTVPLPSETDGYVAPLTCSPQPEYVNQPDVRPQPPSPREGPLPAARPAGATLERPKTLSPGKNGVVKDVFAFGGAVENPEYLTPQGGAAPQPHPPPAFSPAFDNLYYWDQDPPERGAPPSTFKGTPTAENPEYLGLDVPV
Chain of Epidermal growth factor receptor (Homo sapiens, UniProt P00533, T790M) (P00533 25-1210 T790M limits assumed): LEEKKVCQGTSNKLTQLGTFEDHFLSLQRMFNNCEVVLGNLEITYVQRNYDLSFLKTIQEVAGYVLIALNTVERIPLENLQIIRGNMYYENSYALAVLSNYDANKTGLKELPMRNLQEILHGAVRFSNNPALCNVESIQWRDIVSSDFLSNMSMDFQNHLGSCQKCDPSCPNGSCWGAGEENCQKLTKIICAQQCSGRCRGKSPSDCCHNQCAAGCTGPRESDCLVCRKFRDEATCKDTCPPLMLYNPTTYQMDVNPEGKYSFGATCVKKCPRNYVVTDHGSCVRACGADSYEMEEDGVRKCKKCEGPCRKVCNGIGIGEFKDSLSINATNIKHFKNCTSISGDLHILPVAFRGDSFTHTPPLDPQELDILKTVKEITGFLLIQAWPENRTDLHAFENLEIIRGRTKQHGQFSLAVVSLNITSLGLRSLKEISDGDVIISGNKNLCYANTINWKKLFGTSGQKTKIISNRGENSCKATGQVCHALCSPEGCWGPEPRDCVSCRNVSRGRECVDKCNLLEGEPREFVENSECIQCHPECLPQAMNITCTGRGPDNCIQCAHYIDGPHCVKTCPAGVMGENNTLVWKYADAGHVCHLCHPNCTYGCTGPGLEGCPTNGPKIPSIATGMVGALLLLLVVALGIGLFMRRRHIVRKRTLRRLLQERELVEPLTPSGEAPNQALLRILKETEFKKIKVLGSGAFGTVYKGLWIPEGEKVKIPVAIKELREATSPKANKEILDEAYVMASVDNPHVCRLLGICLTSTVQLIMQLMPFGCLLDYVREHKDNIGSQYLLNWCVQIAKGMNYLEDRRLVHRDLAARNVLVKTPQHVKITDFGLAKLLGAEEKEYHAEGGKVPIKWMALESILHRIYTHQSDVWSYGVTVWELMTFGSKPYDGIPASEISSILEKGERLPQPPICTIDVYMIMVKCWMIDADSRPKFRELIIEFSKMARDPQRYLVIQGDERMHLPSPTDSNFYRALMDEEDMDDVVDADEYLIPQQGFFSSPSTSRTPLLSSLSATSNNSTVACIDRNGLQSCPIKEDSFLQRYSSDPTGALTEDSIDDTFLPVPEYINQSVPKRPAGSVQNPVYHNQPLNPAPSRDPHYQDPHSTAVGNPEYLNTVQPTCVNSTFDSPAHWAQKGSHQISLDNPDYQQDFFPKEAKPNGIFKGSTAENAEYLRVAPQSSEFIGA

IC50 [1]	IC50 [2]	Structure (SMILES)	other results
11.8 µM	1.58 µM	COc1cc2ncnc(Nc3ccc(F)c(Br)c3)c2cc1OCCCN1CCNCCNCCNCC1	–
44.2 µM	4.08 µM	COc1cc2ncnc(Nc3ccc(Cl)cc3Cl)c2cc1OCCCN1CCNCCNCC1	–
> 50 µM	12.7 µM	COc1cc2ncnc(Nc3ccc(C#N)cc3F)c2cc1OCCCN1CCNCCNCC1	–
34.3 µM	1.06 µM	COc1cc2ncnc(Nc3ccc(F)c(Br)c3)c2cc1OCCCN1CCNCCNCC1	–
3.64 µM	–	CS(=O)(=O)CCNCc1ccc(-c2ccc3ncnc(Nc4ccc(OCc5cccc(F)c5)c(Cl)c4)c3c2)o1 [LAPATINIB]	IC50 [9]: 2.05 µM; Activity [10]: 5.73%; Activity [11]: 52.04%; Activity [5]: inactive; Activity [12]: Active; inhibition at 72 h, 1 µM [13]: 35%
23.8 µM	4.38 µM	COc1cc2ncnc(Nc3ccc(Cl)cc3Cl)c2cc1OCCCN1CCNCCNCCNCC1	–
14.7 µM	1.05 µM	COc1cc2ncnc(Nc3cccc(Br)c3)c2cc1OCCCN1CCNCCNCCNCC1	–
5.35 µM	1.71 µM	COc1cc2ncnc(Nc3ccc(Cl)c(C(F)(F)F)c3)c2cc1OCCCN1CCNCCNCCNCC1	–
15.7 µM	1.95 µM	COc1cc2ncnc(Nc3cccc(C(F)(F)F)c3)c2cc1OCCCN1CCNCCNCCNCC1	–
27.1 µM	1.42 µM	COc1cc2ncnc(Nc3cccc(Cl)c3)c2cc1OCCCN1CCNCCNCCNCC1	–
> 50 µM	3.21 µM	COc1cccc(Nc2ncnc3cc(OC)c(OCCCN4CCNCCNCCNCC4)cc23)c1	–
> 50 µM	1.86 µM	COc1cc2ncnc(Nc3cccc(F)c3)c2cc1OCCCN1CCNCCNCCNCC1	–
6.23 µM	2.98 µM	COc1cc2ncnc(Nc3ccc(Cl)c(C(F)(F)F)c3)c2cc1OCCCN1CCNCCNCC1	–
> 50 µM	1.31 µM	COc1cc2ncnc(Nc3ccc(F)c(Cl)c3)c2cc1OCCCN1CCNCCNCC1	IC50 [3]: 0.0083 µM
> 50 µM	5.65 µM	CCc1cc(Br)ccc1Nc1ncnc2cc(OC)c(OCCCN3CCNCCNCCNCC3)cc12	–
> 50 µM	1.12 µM	COc1cc2ncnc(Nc3cccc(Cl)c3)c2cc1OCCCN1CCNCCNCC1	–
–	–	COc1cc2ncnc(Nc3ccc(F)c(Cl)c3)c2cc1OCCCN1CCOCC1 [GEFITINIB]	Activity [10]: 7.05%; Activity [11]: 20.72%; Activity [5]: inactive; Activity [8]: Active; Activity [21]: Non-Toxic
> 50 µM	18.8 µM	CCc1cc(Br)ccc1Nc1ncnc2cc(OC)c(OCCCN3CCNCCNCC3)cc12	–
> 50 µM	6.37 µM	COc1cc2ncnc(Nc3ccc(C#N)cc3F)c2cc1OCCCN1CCNCCNCCNCC1	–
34.3 µM	2.32 µM	COc1cc2ncnc(Nc3cccc(Br)c3)c2cc1OCCCN1CCNCCNCC1	–
15.2 µM	1.84 µM	COc1cc2ncnc(Nc3ccc(Br)cc3F)c2cc1OCCCN1CCNCCNCCNCC1	–
28.6 µM	1.11 µM	C#Cc1cccc(Nc2ncnc3cc(OC)c(OCCCN4CCNCCNCCNCC4)cc23)c1	–
14.5 µM	2.54 µM	COc1cc2ncnc(Nc3cccc(I)c3)c2cc1OCCCN1CCNCCNCCNCC1	–
16.1 µM	0.561 µM	COc1cc2ncnc(Nc3ccc(Br)cc3F)c2cc1OCCCN1CCNCCNCC1	IC50 [3]: 0.0282 µM
37.3 µM	1.56 µM	COc1cc2ncnc(Nc3cccc(C(F)(F)F)c3)c2cc1OCCCN1CCNCCNCC1	–
> 50 µM	7.91 µM	COc1cc2ncnc(Nc3cccc(F)c3)c2cc1OCCCN1CCNCCNCC1	–
20.2 µM	1.01 µM	COc1cc2ncnc(Nc3ccc(F)c(Cl)c3)c2cc1OCCCN1CCNCCNCCNCC1	IC50 [3]: 0.0066 µM
> 50 µM	8.53 µM	COc1cccc(Nc2ncnc3cc(OC)c(OCCCN4CCNCCNCC4)cc23)c1	–
> 50 µM	2.23 µM	C#Cc1cccc(Nc2ncnc3cc(OC)c(OCCCN4CCNCCNCC4)cc23)c1	–
26.2 µM	2.21 µM	COc1cc2ncnc(Nc3cccc(I)c3)c2cc1OCCCN1CCNCCNCC1	–

Structure (SMILES)	IC50 [1]	IC50 [2]	other results
COc1cc2ncnc(Nc3ccc(OCc4cccc(F)c4)c(Cl)c3)c2cc1OCCCN1CCNCCNCC1	7.25 µM	0.442 µM	IC50 [3]: 0.0003 µM; IC50 [4]: 0.0406 µM; Activity [5]: inactive; IC50 [6]: 0.0096 µM; Activity [7]: Active; Activity [8]: Active
COc1cc2ncnc(Nc3ccc(OCc4cccc(F)c4)c(Cl)c3)c2cc1OCCCN1CCNCCNCCNCC1	3.4 µM	0.958 µM	IC50 [3]: 0.0014 µM; Activity [14]: 4.36%; IC50 [9]: 2.74 µM; Activity [10]: 7.94%; Activity [11]: 81.53%; IC50 [4]: 0.0165 µM; Activity [5]: inactive; Activity [15]: Dose-dependent effect; Activity [16]: Active; Activity [17]: 54.62%; IC50 [6]: 0.0021 µM; Activity [18]: Active; Activity [19]: 11.16%; Activity [8]: Active; inhibition at 72 h, 1 µM [13]: 37.6%; inhibition in vivo at 30 mg/kg [20]: 44.2%; Activity [21]: Non-Toxic; Activity [22]: 6.25%
